Tests used:
SW-620 = assay: Anticancer activity against human SW620 cells assessed as cell growth at 10^-5 M after 48 hrs by SRB assay; format: functional; details: SW-620, 48 h, read-out: Activity
Summary of the method: (§1)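 NCI-60 single-dose screen: cells in RPMI 1640 with 5% FBS and 2 mM L-glutamine, plated at 5000–40,000 cells/well by doubling time, and preincubated 24 h at 37 °C. Compound given at one concentration from DMSO stock. Cells TCA-fixed and SRB-stained, absorbance at 515 nm. Percent growth relative to time-zero and untreated controls; inhibition % = 100 − growth %.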

SF-268 = assay: Anticancer activity against human SF268 cells assessed as cell growth at 10^-5 M after 48 hrs by SRB assay; format: functional; details: SF-268, 48 h, read-out: Activity
NCI-H322M = assay: Anticancer activity against human NCI-H322M cells assessed as cell growth at 10^-5 M after 48 hrs by SRB assay; format: functional; details: read-out: Activity
LOX IMVI = assay: Anticancer activity against human LOXIMVI cells assessed as cell growth at 10^-5 M after 48 hrs by SRB assay; format: functional; details: read-out: Activity
Summary of the method: (§2)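 NCI-60 single-dose screen at one concentration. Cells grown in RPMI 1640 with 5% FBS and 2 mM L-glutamine, plated at 5000–40,000 cells/well, and pre-incubated 24 h at 37 °C in 5% CO2 before DMSO-dissolved drug was added. Cells fixed with TCA, SRB-stained, absorbance read at 515 nm. Percent growth calculated against time-zero and untreated control plates.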

OVCAR-5 = assay: Anticancer activity against human OVCAR5 cells assessed as cell growth at 10^-5 M after 48 hrs by SRB assay; format: functional; details: OVCAR-5, 48 h, read-out: Activity
CAKI-1 = assay: Anticancer activity against human Caki1 cells assessed as cell growth at 10^-5 M after 48 hrs by SRB assay; format: functional; details: CAKI-1, 48 h, read-out: Activity; summary of the method: as §2
UO-31 = assay: Anticancer activity against human UO31 cells assessed as cell growth at 10^-5 M after 48 hrs by SRB assay; format: functional; details: UO-31, 48 h, read-out: Activity; summary of the method: as §1
HT-29 = assay: Anticancer activity against human HT-29 cells assessed as cell growth at 10^-5 M after 48 hrs by SRB assay; format: functional; details: HT-29, 48 h, read-out: Activity; summary of the method: as §2
SF-295 = assay: Anticancer activity against human SF295 cells assessed as cell growth at 10^-5 M after 48 hrs by SRB assay; format: functional; details: SF-295, 48 h, read-out: Activity
HL-60(TB) = assay: Anticancer activity against human HL-60(TB) cells assessed as cell growth at 10^-5 M after 48 hrs by SRB assay; format: functional; details: HL-60, 48 h, read-out: Activity
Summary of the method: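 NCI-60 single-dose screen. Cells in RPMI 1640 with 5% FBS and 2 mM L-glutamine were plated at 5000–40,000 cells/well and preincubated 24 h at 37 °C before one compound concentration. Time-zero plates were TCA-fixed at drug addition. For suspension cells, settled cells were fixed with cold TCA, then SRB-stained and read at 515 nm. Percent growth was calculated from time-zero, control and treated absorbances.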

MDA-MB-468 = assay: Anticancer activity against human MDA-MB-468 cells assessed as cell growth at 10^-5 M after 48 hrs by SRB assay; format: functional; details: MDA-MB-468, 48 h, read-out: Activity
SNB-19 = assay: Anticancer activity against human SNB19 cells assessed as cell growth at 10^-5 M after 48 hrs by SRB assay; format: functional; details: SNB-19, 48 h, read-out: Activity
SR = assay: Anticancer activity against human SR cells assessed as cell growth at 10^-5 M after 48 hrs by SRB assay; format: functional; details: read-out: Activity; summary of the method: as §1
MDA-MB-231 = assay: Anticancer activity against human MDA-MB-231 cells assessed as cell growth at 10^-5 M after 48 hrs by SRB assay; format: functional; details: MDA-MB-231, 48 h, read-out: Activity; summary of the method: as §2
OVCAR-4 = assay: Anticancer activity against human OVCAR4 cells assessed as cell growth at 10^-5 M after 48 hrs by SRB assay; format: functional; details: OVCAR-4, 48 h, read-out: Activity
SK-MEL-5 = assay: Anticancer activity against human SK-MEL-5 cells assessed as cell growth at 10^-5 M after 48 hrs by SRB assay; format: functional; details: SK-MEL-5, 48 h, read-out: Activity
HCT-116 = assay: Anticancer activity against human HCT116 cells assessed as cell growth at 10^-5 M after 48 hrs by SRB assay; format: functional; details: HCT-116, 48 h, read-out: Activity; summary of the method: as §2
EKVX = assay: Anticancer activity against human EKVX cells assessed as cell growth at 10^-5 M after 48 hrs by SRB assay; format: functional; details: read-out: Activity; summary of the method: as §2
UACC-62 = assay: Anticancer activity against human UACC62 cells assessed as cell growth at 10^-5 M after 48 hrs by SRB assay; format: functional; details: UACC-62, 48 h, read-out: Activity; summary of the method: as §1
SK-MEL-2 = assay: Anticancer activity against human SK-MEL-2 cells assessed as cell growth at 10^-5 M after 48 hrs by SRB assay; format: functional; details: SK-MEL-2, 48 h, read-out: Activity
[1] = Antiproliferative activity against human A375P cells after 48 hrs by MTT assay; format: functional, cell-based
Summary of the method: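 A375P cells in DMEM with 10% FBS at 37 °C, 5% CO2. Seeded at 5×10³ cells/well, held 24 h, then treated with 12-point 3-fold serial dilutions for 48 h. Viability by MTT reduction. IC50 values are means of triplicate experiments.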

BT-549 = assay: Anticancer activity against human BT549 cells assessed as cell growth at 10^-5 M after 48 hrs by SRB assay; format: functional; details: BT-549, 48 h, read-out: Activity; summary of the method: as §2
PC-3 = assay: Anticancer activity against human PC3 cells assessed as cell growth at 10^-5 M after 48 hrs by SRB assay; format: functional; details: PC-3, 48 h, read-out: Activity
M14 = assay: Anticancer activity against human M14 cells assessed as cell growth at 10^-5 M after 48 hrs by SRB assay; format: functional; details: M14, 48 h, read-out: Activity; summary of the method: as §2
ACHN = assay: Anticancer activity against human ACHN cells assessed as cell growth at 10^-5 M after 48 hrs by SRB assay; format: functional; details: read-out: Activity; summary of the method: as §2
HOP-92 = assay: Anticancer activity against human HOP92 cells assessed as cell growth at 10^-5 M after 48 hrs by SRB assay; format: functional; details: HOP-92, 48 h, read-out: Activity; summary of the method: as §2
T47D = assay: Anticancer activity against human T47D cells assessed as cell growth at 10^-5 M after 48 hrs by SRB assay; format: functional; details: read-out: Activity; summary of the method: as §1
NCI-H226 = assay: Anticancer activity against human NCI-H226 cells assessed as cell growth at 10^-5 M after 48 hrs by SRB assay; format: functional; details: NCI-H226, 48 h, read-out: Activity
MOLT-4 = assay: Anticancer activity against human MOLT4 cells assessed as cell growth at 10^-5 M after 48 hrs by SRB assay; format: functional; details: MOLT-4, 48 h, read-out: Activity
MCF7 = assay: Anticancer activity against human MCF7 cells assessed as cell growth at 10^-5 M after 48 hrs by SRB assay; format: functional; details: MCF7, 48 h, read-out: Activity; summary of the method: as §2

| Structure (SMILES) | growth at 10 µM (SW-620) | growth at 10 µM (SF-268) | growth at 10 µM (NCI-H322M) | growth at 10 µM (LOX IMVI) | growth at 10 µM (OVCAR-5) | growth at 10 µM (CAKI-1) | growth at 10 µM (UO-31) | growth at 10 µM (HT-29) | growth at 10 µM (SF-295) | growth at 10 µM (HL-60(TB)) | growth at 10 µM (MDA-MB-468) | growth at 10 µM (SNB-19) | growth at 10 µM (SR) | growth at 10 µM (MDA-MB-231) | growth at 10 µM (OVCAR-4) | growth at 10 µM (SK-MEL-5) | growth at 10 µM (HCT-116) | growth at 10 µM (EKVX) | growth at 10 µM (UACC-62) | growth at 10 µM (SK-MEL-2) | also measured |
| --- | --- | --- | --- | --- | --- | --- | --- | --- | --- | --- | --- | --- | --- | --- | --- | --- | --- | --- | --- | --- | --- |
| COc1cccc(-c2nc3sccn3c2-c2ccnc(NCCNC(=O)Nc3ccccc3)n2)c1 | 77.3% | 103% | 108% | 102% | 126% | 117% | 76.1% | 87.5% | 110% | 122% | 101% | 103% | 93.1% | 103% | 106% | 81.9% | 52.9% | 113% | 86% | 99.9% | IC50 [1]: > 10 µM; growth at 10 µM (BT-549): 96%; growth at 10 µM (PC-3): 84.2%; growth at 10 µM (M14): 99.1%; growth at 10 µM (ACHN): 95.5%; growth at 10 µM (HOP-92): 70.9%; growth at 10 µM (T47D): 82.5%; growth at 10 µM (NCI-H226): 109%; growth at 10 µM (MOLT-4): 74.9%; growth at 10 µM (MCF7): 96.2% |
| COc1cccc(-c2nc3sccn3c2-c2ccnc(NCCNC(=O)Nc3cccc(C(F)(F)F)c3)n2)c1 | 88.9% | 62.3% | 81.3% | 44.3% | 103% | 40% | 39.7% | 44.1% | 37.7% | 62.8% | 39.6% | 74.8% | 38.5% | 43.6% | 91.1% | 51.5% | 44.6% | 61.5% | 50.5% | 61.9% | IC50 [1]: 5.3 µM; growth at 10 µM (BT-549): 71.9%; growth at 10 µM (PC-3): 32.9%; growth at 10 µM (M14): 39.2%; growth at 10 µM (ACHN): 46.2%; growth at 10 µM (HOP-92): 92.4%; growth at 10 µM (T47D): 42.9%; growth at 10 µM (NCI-H226): 94.9%; growth at 10 µM (MOLT-4): 36.7%; growth at 10 µM (MCF7): 54.8% |
| O=C(NCCNc1nccc(-c2c(-c3cccc(O)c3)nc3sccn23)n1)Nc1ccccc1 | 63.3% | 79.8% | 113% | 79.6% | 114% | 111% | 86.6% | 61.9% | 99.5% | 95.1% | 51.1% | 108% | 90.1% | 85.9% | 123% | 69.3% | 67.5% | 118% | 24.6% | 97.5% | IC50 [1]: > 10 µM; growth at 10 µM (BT-549): 96.2%; growth at 10 µM (PC-3): 86.6%; growth at 10 µM (M14): 24%; growth at 10 µM (ACHN): 85.3%; growth at 10 µM (HOP-92): 90.2%; growth at 10 µM (T47D): 74.1%; growth at 10 µM (NCI-H226): 105%; growth at 10 µM (MOLT-4): 65.5%; growth at 10 µM (MCF7): 93.8% |
